Data reported in ChEMBL document CHEMBL4373711, “Development of 3,5-Dinitrophenyl-Containing 1,2,4-Triazoles and Their Trifluoromethyl Analogues as Highly Efficient Antitubercular Agents Inhibiting Decaprenylphosphoryl-β-d-ribofuranose 2'-Oxidase” (J Med Chem, 2019).
In brackets after ≈: the same amount, converted by molar mass. Activity calls are given as the source filed them. No cut-off for these calls is given here.

Experiments:
[1] = test system: Mycobacterium tuberculosis; assay: Antimycobacterial activity against Mycobacterium tuberculosis H37Rv CNCTC My 331/88 after 21 days; type: functional; details: H37Rv CNCTC My 331/88, 504 h
Summary of the method: (§1)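 M. tuberculosis strains (H37Rv and clinical MDR/XDR isolates) tested by microdilution in Šula's semisynthetic medium. Compounds were dissolved in DMSO and tested at 32 to 0.03 µM in twofold steps. Inoculum was a 1.0 McFarland suspension diluted 10-3. Plates were incubated at 37 °C and read at 14 and 21 days.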

[2] = test system: Serratia marcescens; assay: Antibacterial activity against Serratia marcescens at highest concentration measured after 24 to 48 hrs by alamar blue dye based broth microdilution assay; type: functional, organism-based
[3] = test system: Candida parapsilosis; assay: Antifungal activity against Candida parapsilosis ATCC 22019 CCM 8260 at highest concentration measured after 24 to 48 hrs by alamar blue dye based broth microdilution assay; type: functional, organism-based
[4] = test system: Enterococcus faecalis; assay: Antibacterial activity against Enterococcus faecalis ATCC 29212 CCM 4224 at highest concentration measured after 24 to 48 hrs by alamar blue dye based broth microdilution assay; type: functional, organism-based
[5] = test system: Pseudomonas aeruginosa; assay: Antibacterial activity against Pseudomonas aeruginosa ATCC 27853 CCM 3955 at highest concentration measured after 24 to 48 hrs by alamar blue dye based broth microdilution assay; type: functional, organism-based
[6] = test system: Staphylococcus aureus; assay: Antibacterial activity against Staphylococcus aureus subsp. aureus ATCC 29213 CCM 4223 at highest concentration measured after 24 to 48 hrs by alamar blue dye based broth microdilution assay; type: functional, organism-based
[7] = test system: Mycobacterium kansasii; assay: Antimycobacterial activity against Mycobacterium kansasii 6509/96 after 21 days; type: functional; details: 6509/96, 504 h
Summary of the method: (§2)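 Microdilution in Šula's semisynthetic medium; compounds in DMSO at 32–0.03 µM. Inoculum from 1.0 McFarland suspension diluted 10-4. […] Isoniazid and rifampicin as reference drugs.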

[8] = test system: Escherichia coli; assay: Antibacterial activity against Escherichia coli ATCC 25922 CCM 3954 at highest concentration measured after 24 to 48 hrs by alamar blue dye based broth microdilution assay; type: functional, organism-based
[9] = test system: Mycobacterium avium; assay: Antimycobacterial activity against Mycobacterium avium CNCTC My 330/88 after 21 days; type: functional; details: CNCTC My 330/88, 504 h
Summary of the method: (§3)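 M. avium was tested by microdilution in Šula's semisynthetic medium, with compounds dissolved in DMSO and serially diluted from 1000 down to 1. Inoculum was a 1.0 McFarland suspension diluted 10-5. Plates were incubated at 37 °C and read at 14 and 21 days. […] Isoniazid and rifampicin served as standards.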

[10] = test system: Mycobacterium kansasii; assay: Antimycobacterial activity against Mycobacterium kansasii 6509/96 after 7 days; type: functional; details: 6509/96, 168 h; summary of the method: as §2
[11] = test system: Mycobacterium avium; assay: Antimycobacterial activity against Mycobacterium avium CNCTC My 330/88 after 14 days; type: functional; details: CNCTC My 330/88, 336 h; summary of the method: as §3
[12] = test system: Mycobacterium kansasii; assay: Antimycobacterial activity against Mycobacterium kansasii 6509/96 after 14 days; type: functional; details: 6509/96, 336 h; summary of the method: as §2
[13] = test system: Staphylococcus aureus; assay: Antibacterial activity against methicillin-resistant Staphylococcus aureus subsp. aureus ATCC 43300 CCM 4750 at highest concentration measured after 24 to 48 hrs by alamar blue dye based broth microdilution assay; type: functional, organism-based
[14] = test system: Aspergillus fumigatus; assay: Antifungal activity against Aspergillus fumigatus ATCC 204305 at highest concentration measured after 24 to 48 hrs by alamar blue dye based broth microdilution assay; type: functional, organism-based
[15] = test system: Candida tropicalis; assay: Antifungal activity against Candida tropicalis ATCC 750 CCM 8264 at highest concentration measured after 24 to 48 hrs by alamar blue dye based broth microdilution assay; type: functional, organism-based
[16] = test system: Lichtheimia corymbifera; assay: Antifungal activity against Lichtheimia corymbifera CCM 8077 at highest concentration measured after 24 to 48 hrs by alamar blue dye based broth microdilution assay; type: functional, organism-based
[17] = test system: Staphylococcus epidermidis; assay: Antibacterial activity against Staphylococcus epidermidis at highest concentration measured after 24 to 48 hrs by alamar blue dye based broth microdilution assay; type: functional, organism-based
[18] = test system: Aspergillus flavus; assay: Antifungal activity against Aspergillus flavus CCM 8363 at highest concentration measured after 24 to 48 hrs by alamar blue dye based broth microdilution assay; type: functional, organism-based
[19] = test system: Mycobacterium kansasii; assay: Antimycobacterial activity against Mycobacterium kansasii CNCTC My 235/80 after 7 days; type: functional; details: CNCTC My 235/80, 168 h; summary of the method: as §2
[20] = test system: Trichophyton interdigitale; assay: Antifungal activity against Trichophyton interdigitale ATCC 9533 CCM 8377 at highest concentration measured after 72 to 120 hrs by alamar blue dye based broth microdilution assay; type: functional
[21] = test system: Mycobacterium kansasii; assay: Antimycobacterial activity against Mycobacterium kansasii CNCTC My 235/80 after 14 days; type: functional; details: CNCTC My 235/80, 336 h; summary of the method: as §2
[22] = test system: Candida albicans; assay: Antifungal activity against Candida albicans ATCC 24433 CCM 8320 at highest concentration measured after 24 to 48 hrs by alamar blue dye based broth microdilution assay; type: functional, organism-based
[23] = test system: Mycobacterium kansasii; assay: Antimycobacterial activity against Mycobacterium kansasii CNCTC My 235/80 after 21 days; type: functional; details: CNCTC My 235/80, 504 h; summary of the method: as §2
[24] = test system: Pichia kudriavzevii; assay: Antifungal activity against Candida krusei ATCC 6258 CCM8271 at highest concentration measured after 24 to 48 hrs by alamar blue dye based broth microdilution assay; type: functional, organism-based
[25] = test system: Klebsiella pneumoniae; assay: Antibacterial activity against Klebsiella pneumoniae at highest concentration measured after 24 to 48 hrs by alamar blue dye based broth microdilution assay; type: functional, organism-based
[26] = test system: Mycobacterium tuberculosis; assay: Antimycobacterial activity against Mycobacterium tuberculosis H37Rv CNCTC My 331/88 after 14 days; type: functional; details: H37Rv CNCTC My 331/88, 336 h; summary of the method: as §1

SMILES | MIC99 [1] [µM] | Activity [2] | Activity [3] | Activity [4] | Activity [5] | Activity [6] | MIC99 [7] [µM] | Activity [8] | MIC99 [9] [µM] | MIC99 [10] [µM] | MIC99 [11] [µM] | MIC99 [12] [µM] | Activity [13] | Activity [14] | Activity [15] | Activity [16] | Activity [17] | Activity [18] | MIC99 [19] [µM] | Activity [20] | also measured
CCCCCCCCCCCCn1c(SCc2ccccc2)nnc1-c1cc([N+](=O)[O-])cc([N+](=O)[O-])c1 | 4 (≈ 2.1 µg/mL) | inactive | inactive | inactive | inactive | inactive | 4 (≈ 2.1 µg/mL) | inactive | 250 (≈ 131 µg/mL) | 2 (≈ 1.05 µg/mL) | 250 (≈ 131 µg/mL) | 4 (≈ 2.1 µg/mL) | inactive | inactive | inactive | inactive | inactive | inactive | 2 (≈ 1.05 µg/mL) | inactive | MIC99 [21]: 4 µM (≈ 2.1 µg/mL); Activity [22]: inactive; MIC99 [23]: 4 µM (≈ 2.1 µg/mL); Activity [24]: inactive; Activity [25]: inactive; MIC99 [26]: 2 µM (≈ 1.05 µg/mL)
CCCCCCc1nnc(SCc2cc([N+](=O)[O-])cc([N+](=O)[O-])c2)n1Cc1ccccc1 | 2 (≈ 0.911 µg/mL) | inactive | inactive | inactive | inactive | inactive | 4 (≈ 1.82 µg/mL) | inactive | 250 (≈ 114 µg/mL) | 2 (≈ 0.911 µg/mL) | 250 (≈ 114 µg/mL) | 4 (≈ 1.82 µg/mL) | inactive | inactive | inactive | inactive | inactive | inactive | 1 (≈ 0.456 µg/mL) | inactive | MIC99 [21]: 2 µM (≈ 0.911 µg/mL); Activity [22]: inactive; MIC99 [23]: 2 µM (≈ 0.911 µg/mL); Activity [24]: inactive; Activity [25]: inactive; MIC99 [26]: 2 µM (≈ 0.911 µg/mL)
COc1ccc(-c2nnc(SCc3cc([N+](=O)[O-])cc(C(F)(F)F)c3)n2Cc2ccccc2)cc1 | > 32 | inactive | inactive | inactive | inactive | inactive | > 32 | inactive | 250 (≈ 125 µg/mL) | > 32 | 250 (≈ 125 µg/mL) | > 32 | inactive | inactive | inactive | inactive | inactive | inactive | 32 (≈ 16 µg/mL) | inactive | MIC99 [21]: > 32 µM; Activity [22]: inactive; MIC99 [23]: > 32 µM; Activity [24]: inactive; Activity [25]: inactive; MIC99 [26]: 32 µM (≈ 16 µg/mL)
CCCCCCCCCCCCn1c(SCc2cc([N+](=O)[O-])cc([N+](=O)[O-])c2)nnc1-c1ccccc1 | 4 (≈ 2.1 µg/mL) | inactive | inactive | inactive | inactive | inactive | 4 (≈ 2.1 µg/mL) | inactive | 250 (≈ 131 µg/mL) | 2 (≈ 1.05 µg/mL) | 250 (≈ 131 µg/mL) | 4 (≈ 2.1 µg/mL) | inactive | inactive | inactive | inactive | inactive | inactive | 2 (≈ 1.05 µg/mL) | inactive | MIC99 [21]: 2 µM (≈ 1.05 µg/mL); Activity [22]: inactive; MIC99 [23]: 4 µM (≈ 2.1 µg/mL); Activity [24]: inactive; Activity [25]: inactive; MIC99 [26]: 2 µM (≈ 1.05 µg/mL)
